Test results published in ChEMBL document CHEMBL3297709, “High affinity ligands and potent antagonists for the α1D-adrenergic receptor. Novel 3,8-disubstituted [1]benzothieno[3,2-d]pyrimidine derivatives” (Eur J Med Chem, 2014).

Experiments:
[1] = target: T1, Alpha-1B adrenergic receptor (Homo sapiens, UniProt P35368); assay: Displacement of [125I]BE2254 from human alpha1b receptor expressed in HEK293 cells; type: cell-based
T1 sequence (P35368 whole entry): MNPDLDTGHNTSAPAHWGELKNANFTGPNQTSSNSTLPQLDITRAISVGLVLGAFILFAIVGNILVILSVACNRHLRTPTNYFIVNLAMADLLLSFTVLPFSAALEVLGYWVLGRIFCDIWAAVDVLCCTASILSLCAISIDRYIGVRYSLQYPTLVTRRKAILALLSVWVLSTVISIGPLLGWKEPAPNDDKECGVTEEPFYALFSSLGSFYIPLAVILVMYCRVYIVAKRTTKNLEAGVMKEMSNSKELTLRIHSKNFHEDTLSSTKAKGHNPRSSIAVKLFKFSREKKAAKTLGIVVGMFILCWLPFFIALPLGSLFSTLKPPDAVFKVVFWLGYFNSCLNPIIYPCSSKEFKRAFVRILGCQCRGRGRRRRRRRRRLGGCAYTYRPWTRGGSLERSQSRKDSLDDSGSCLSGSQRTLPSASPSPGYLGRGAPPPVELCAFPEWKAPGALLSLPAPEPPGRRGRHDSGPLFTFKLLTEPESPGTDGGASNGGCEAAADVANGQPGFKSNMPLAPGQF
Outline: (§1)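 Membranes from HEK293 cells stably transfected with human α1A, α1B or α1D receptor cDNA, selected under 400 µg/mL geneticin. Competition against 50 pM [125I]BE2254; nonspecific binding defined with 10 µM phentolamine. Curves fitted by nonlinear regression. Mean ± SE of three experiments run in duplicate.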

[2] = target: T2, Alpha-1D adrenergic receptor (Homo sapiens, UniProt P25100); assay: Displacement of [125I]BE2254 from human alpha1d receptor expressed in HEK293 cells; type: cell-based; outline: as §1
T2 sequence (P25100 whole entry): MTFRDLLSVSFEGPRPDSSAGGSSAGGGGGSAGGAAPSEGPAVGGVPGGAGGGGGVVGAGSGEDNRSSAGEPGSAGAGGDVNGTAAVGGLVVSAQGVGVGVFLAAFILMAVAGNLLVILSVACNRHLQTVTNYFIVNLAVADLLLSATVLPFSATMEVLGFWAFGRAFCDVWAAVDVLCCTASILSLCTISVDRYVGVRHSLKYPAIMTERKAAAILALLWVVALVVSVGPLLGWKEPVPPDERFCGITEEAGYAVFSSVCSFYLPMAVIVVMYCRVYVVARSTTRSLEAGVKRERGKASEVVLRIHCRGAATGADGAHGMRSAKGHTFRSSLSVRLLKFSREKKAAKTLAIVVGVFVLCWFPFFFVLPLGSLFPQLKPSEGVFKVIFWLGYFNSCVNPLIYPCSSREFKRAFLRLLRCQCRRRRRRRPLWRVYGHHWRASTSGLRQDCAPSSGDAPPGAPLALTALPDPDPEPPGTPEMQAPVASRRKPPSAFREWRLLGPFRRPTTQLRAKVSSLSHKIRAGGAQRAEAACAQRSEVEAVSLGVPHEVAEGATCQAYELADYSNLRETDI

[3] = target: T3, Alpha-1A adrenergic receptor (Homo sapiens, UniProt P35348); assay: Displacement of [125I]BE2254 from human alpha1a receptor expressed in HEK293 cells; type: cell-based; outline: as §1
T3 sequence (P35348 whole entry): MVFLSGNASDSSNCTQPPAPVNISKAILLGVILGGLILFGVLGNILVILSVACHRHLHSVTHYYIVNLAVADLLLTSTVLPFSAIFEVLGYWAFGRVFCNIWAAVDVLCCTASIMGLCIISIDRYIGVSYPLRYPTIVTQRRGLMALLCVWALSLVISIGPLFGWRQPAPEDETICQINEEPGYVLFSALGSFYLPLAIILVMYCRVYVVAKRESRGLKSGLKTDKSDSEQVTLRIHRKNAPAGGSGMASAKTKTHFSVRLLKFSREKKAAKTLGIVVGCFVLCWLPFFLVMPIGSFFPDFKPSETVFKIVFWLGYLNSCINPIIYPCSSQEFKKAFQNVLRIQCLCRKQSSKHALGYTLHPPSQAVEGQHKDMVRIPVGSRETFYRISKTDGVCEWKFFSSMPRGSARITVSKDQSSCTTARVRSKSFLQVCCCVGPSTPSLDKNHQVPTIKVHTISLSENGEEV

[4] = target: T4, Alpha-1A adrenergic receptor (Rattus norvegicus) (UniProt P43140); assay: Antagonist activity at alpha1A adrenoceptor in Wistar rat vas deferens assessed as noradrenaline induced contractions
T4 sequence (whole entry): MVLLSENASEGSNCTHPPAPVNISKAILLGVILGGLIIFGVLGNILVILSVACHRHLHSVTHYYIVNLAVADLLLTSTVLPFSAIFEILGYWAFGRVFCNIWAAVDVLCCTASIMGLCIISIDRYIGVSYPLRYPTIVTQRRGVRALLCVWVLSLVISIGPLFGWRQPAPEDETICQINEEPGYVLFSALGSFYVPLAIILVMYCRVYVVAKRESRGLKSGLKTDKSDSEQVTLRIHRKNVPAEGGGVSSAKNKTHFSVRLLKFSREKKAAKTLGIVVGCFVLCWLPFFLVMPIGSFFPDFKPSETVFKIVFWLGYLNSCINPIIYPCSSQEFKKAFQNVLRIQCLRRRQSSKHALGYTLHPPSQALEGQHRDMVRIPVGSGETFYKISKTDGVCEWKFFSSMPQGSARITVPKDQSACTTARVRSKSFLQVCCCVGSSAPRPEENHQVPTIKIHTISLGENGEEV
Outline: (§2)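 Male Wistar rat (275-300 g) prostatic vas deferens in 20 mL organ bath, physiological salt solution, 37 °C, 5% CO2:95% O2, pH 7.4. Primed twice with 10 µM (-)-NA, 45 min wash/equilibration, then cumulative (-)-NA curve recorded isotonically. Antagonist incubated 30–60 min before repeat curve. pKb = log(DR-1) - log[B] from ED50 ratio; mean ± SE of 4–5 experiments.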

[5] = target: T5, Alpha-1D adrenergic receptor (Rattus norvegicus) (UniProt P23944); assay: Antagonist activity at alpha1D adrenoceptor in Wistar rat thoracic aorta assessed as noradrenaline induced contractions
T5 sequence (whole entry): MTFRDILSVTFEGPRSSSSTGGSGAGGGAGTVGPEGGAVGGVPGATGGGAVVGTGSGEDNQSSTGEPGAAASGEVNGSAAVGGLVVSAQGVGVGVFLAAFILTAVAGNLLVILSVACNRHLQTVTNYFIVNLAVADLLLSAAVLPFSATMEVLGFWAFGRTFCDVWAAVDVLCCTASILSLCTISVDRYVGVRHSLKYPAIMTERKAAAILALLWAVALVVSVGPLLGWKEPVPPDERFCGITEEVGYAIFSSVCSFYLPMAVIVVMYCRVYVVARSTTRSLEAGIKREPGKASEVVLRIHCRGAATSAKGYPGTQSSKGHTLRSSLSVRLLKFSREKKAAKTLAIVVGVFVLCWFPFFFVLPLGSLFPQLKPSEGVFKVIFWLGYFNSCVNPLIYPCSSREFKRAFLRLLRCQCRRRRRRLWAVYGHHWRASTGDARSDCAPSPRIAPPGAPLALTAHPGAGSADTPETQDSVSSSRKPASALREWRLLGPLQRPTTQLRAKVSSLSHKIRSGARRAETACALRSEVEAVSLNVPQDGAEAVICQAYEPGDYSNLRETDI
Outline: (§3)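 Endothelium-denuded helicoidal thoracic aorta strips (15 x 3 mm) from male Wistar rats, Krebs solution, 1 g tension, ≥2 h equilibration. Cumulative (-)-NA curves recorded isometrically at 1 h intervals, third as control. Antagonist equilibrated 60 min before fourth curve. NA solutions held 0.05% Na2S2O4. pKb = log(DR-1) - log[B]; mean ± SE of 4–5 experiments.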

[6] = target: T6, Alpha-1B adrenergic receptor (Rattus norvegicus) (UniProt P15823); assay: Antagonist activity at alpha1B adrenoceptor in Wistar rat spleen assessed as phenylephrine induced contractions
T6 sequence (whole entry): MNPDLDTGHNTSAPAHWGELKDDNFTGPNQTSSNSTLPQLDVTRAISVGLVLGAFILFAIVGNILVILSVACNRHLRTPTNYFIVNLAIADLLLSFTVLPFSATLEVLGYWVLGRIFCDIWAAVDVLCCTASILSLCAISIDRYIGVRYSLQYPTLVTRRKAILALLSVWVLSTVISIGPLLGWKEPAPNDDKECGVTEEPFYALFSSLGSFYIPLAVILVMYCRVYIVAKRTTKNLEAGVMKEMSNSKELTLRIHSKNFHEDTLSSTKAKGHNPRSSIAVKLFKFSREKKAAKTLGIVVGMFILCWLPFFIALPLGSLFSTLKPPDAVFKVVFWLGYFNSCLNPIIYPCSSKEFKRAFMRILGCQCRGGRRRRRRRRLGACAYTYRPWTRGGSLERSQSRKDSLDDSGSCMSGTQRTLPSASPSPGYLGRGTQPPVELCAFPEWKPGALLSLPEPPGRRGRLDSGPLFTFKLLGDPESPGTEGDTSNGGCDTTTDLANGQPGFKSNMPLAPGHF
Outline: (§4)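 Wistar rat spleen strips under 1 g resting tension, equilibrated 2 h, with 4 µM (±)-propranolol to block β-adrenoceptors. Cumulative phenylephrine curves measured isometrically at 30 min intervals, first discarded, second as control. Antagonist incubated 30–60 min before repeat curve. pKb from ED50 dose ratio via pKb = log(DR-1) - log[B]; mean ± SE of 4–5 experiments.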

[7] = target: T4, Alpha-1A adrenergic receptor (Rattus norvegicus); assay: Antagonist activity at alpha1A adrenoceptor in Wistar rat vas deferans assessed as decrease in noradrenaline induced contractions at 0.1 uM; design: scale not given: the % may be the effect or the level left; outline: as §2
[8] = target: T6, Alpha-1B adrenergic receptor (Rattus norvegicus); assay: Antagonist activity at alpha1B adrenoceptor in Wistar rat spleen assessed as decrease in phenylephrine induced contractions at 0.1 uM; design: scale not given: the % may be the effect or the level left; outline: as §4
[9] = target: T5, Alpha-1D adrenergic receptor (Rattus norvegicus); assay: Antagonist activity at alpha1D adrenoceptor in Wistar rat thoracic aorta assessed as decrease in noradrenaline induced contractions at 0.1 uM; design: scale not given: the % may be the effect or the level left; outline: as §3

SMILES | Ki [1] [nM] | Ki [2] [nM] | Ki [3] [nM] | pKb [4] | pKb [5] | pKb [6] | Activity [7] [%] | Activity [8] [%] | Activity [9] [%]
COc1ccccc1N1CCN(CCn2c(C)nc3c(sc4ccc(NC(=O)Cc5ccccc5)cc43)c2=O)CC1 | 30.2 | 3.31 | 3.39 | – | – | – | – | – | –
COc1ccccc1N1CCN(CCn2c(C)nc3c(sc4ccc(NC(=O)CCCNC(=O)Cc5ccccc5)cc43)c2=O)CC1 | 7.59 | 2.29 | 1 | – | – | – | – | – | –
COc1ccccc1N1CCN(CCn2c(=O)[nH]c3c(sc4ccc(NC(=O)CCCN(C)Cc5ccccc5)cc43)c2=O)CC1 | 7.41 | 4.07 | 6.92 | – | – | – | – | – | –
COc1ccccc1N1CCN(CCn2c(=O)[nH]c3c(sc4ccc(NC(=O)CCCc5ccccc5)cc43)c2=O)CC1 | 33.9 | 3.24 | 7.08 | – | – | – | – | – | –
COc1ccccc1N1CCN(CCn2c(=O)[nH]c3c(sc4ccc(NC(=O)CCCN(C)C)cc43)c2=O)CC1 | 1.66 | 1.66 | 1.7 | – | – | – | – | – | –
COc1ccccc1N1CCN(CCn2c(=O)[nH]c3c(sc4ccc(NC(=O)c5ccccc5)cc43)c2=O)CC1 | 10 | 0.575 | 1.1 | – | – | – | – | – | –
COc1ccccc1N1CCN(CCn2c(C)nc3c(sc4ccc(NC(=O)c5ccccc5)cc43)c2=O)CC1 | 38.9 | 5.01 | 3.89 | – | – | – | – | – | –
COc1ccccc1N1CCN(CCn2c(C)nc3c(sc4ccc(NC(=O)CCCC(=O)NCCc5ccccc5)cc43)c2=O)CC1 | 6.46 | 0.759 | 0.912 | – | – | – | – | – | –
COc1ccccc1N1CCN(CCn2c(C)nc3c(sc4ccc(NC(=O)CCCC(=O)NCc5ccccc5)cc43)c2=O)CC1 | 19.1 | 5.5 | 3.55 | – | – | – | – | – | –
COc1ccccc1N1CCN(CCn2c(=O)[nH]c3c(sc4ccccc43)c2=O)CC1 | – | – | – | 8.61 | 8.89 | 8.44 | – | – | –
COc1ccccc1N1CCN(CCn2c(=O)[nH]c3c(sc4ccc(NC(=O)CCCC(=O)N(C)Cc5ccccc5)cc43)c2=O)CC1 | 1.91 | 0.0562 | 0.933 | 7.82 | 9.15 | 7.77 | 90 | 100 | 100
COc1ccccc1N1CCN(CCn2c(=O)[nH]c3c(sc4ccc(NC(=O)CCC(=O)NCc5ccccc5)cc43)c2=O)CC1 | 2.69 | 0.372 | 1.1 | – | – | – | – | – | –
COc1ccccc1N1CCN(CCn2c(=O)[nH]c3c(sc4ccc(NC(=O)CCCCc5ccccc5)cc43)c2=O)CC1 | 36.3 | 1.17 | 5.25 | – | – | – | – | – | –
COc1ccccc1N1CCN(CCn2c(=O)[nH]c3c(sc4ccc(NC(=O)CCCC(=O)NCCc5ccccc5)cc43)c2=O)CC1 | 6.46 | 1 | 1.62 | – | – | – | – | – | –
COc1ccccc1N1CCN(CCn2c(=O)[nH]c3c(sc4ccc(NC(=O)CCCC(=O)NCc5ccccc5)cc43)c2=O)CC1 | 0.832 | 0.141 | 0.324 | 7.7 | 8.64 | 7.94 | 100 | 100 | 100
COc1ccccc1N1CCN(CCn2c(=O)[nH]c3c(sc4ccc(NC(=O)Cc5ccccc5)cc43)c2=O)CC1 | 28.2 | 0.912 | 1.48 | – | – | – | – | – | –
